Source: PubChem BioAssay
In the library only some 2.3% were active in any assay of this set; here they are far more common.
TRPC4 potent: positive allosteric modulators of TRPC4, primary screen, cell-based, mouse TRPC4beta, HEK293 mu-opioid, Fluo-4 calcium | Short transient receptor potential channel 4 (Mus musculus), Q9QUQ5 | DAMGO EC20, Fluo-4 Ca2+ flux; active compounds read high | B-score at 10 µM | actives 0.42% (n = 310,000);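 active = B-score of calcium response area above 5 SD of library B-scores, with initial fluorescence ratio within 5 SD of library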;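 note: B-score of integrated fluorescence ratio over time as area under calcium response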
TRPC6 inh: mouse TRPC6 channel inhibitors, primary screen, cell-based, HEK293, membrane potential dye; Short transient receptor potential channel 6 (Mus musculus), Q61143; ACh-evoked depolarization; active compounds read low; B-score at 10 µM; actives 1.1% (n = 310,000); AID 2553, 2010;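 active = B-score under library mean minus 3 SD, initial fluorescence not abnormally high, positive integrated signal ratio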;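 note: B-score derived from integrated fluorescence ratio over the kinetic read; more negative B-score means stronger inhibition of depolarization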
TRPC6 activator: mouse TRPC6 channel activators, primary screen, cell-based, HEK293, membrane potential dye. AID 2550, 2010. HEK293-TRPC6 membrane potential dye fluorescence; active compounds read high. actives 0.13% (n = 310,000). B-score at 10 µM;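 active = B-score of the integrated fluorescence ratio above library mean plus 3 SD, and starting fluorescence ratio within library mean plus 5 SD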;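 note: higher score means more depolarization so channel activation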
TRPC4 act: activators of mouse TRPC4 channel, primary screen, Fluo4 calcium, HEK293 TRPC4beta/mu-opioid cells; Short transient receptor potential channel 4 (Mus musculus), Q9QUQ5; Fluo4 calcium fluorescence; active compounds read high; B-score at 10 µM; actives 0.49% (n = 310,000); AID 2237, 2010;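 active = B-score above 5 SD of library B-scores, and initial fluorescence ratio not above library mean plus 5 SD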;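 note: positive B-score marks a calcium rise read as TRPC4 activation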
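Material: HEK293 stable line with TRPC4beta plus mu-opioid receptor; technique: Fluo4 calcium-sensitive dye fluorescence, kinetic, 1 Hz baseline; timing: Fluo4 dye loading 45 min at room temperature, 110 s recording; controls: assay buffer as low control, maximal DAMGO as high control; read-out: integrated baseline-normalised fluorescence ratio, converted to per-well B score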
TRPC4 block: inhibitors of mouse TRPC4 channel, primary screen, Fluo4 calcium, HEK293 TRPC4beta/mu-opioid cells | Short transient receptor potential channel 4 (Mus musculus), Q9QUQ5 | DAMGO-evoked Fluo4 calcium flux; active compounds read low | B-score at 10 µM | actives 0.39% (n = 300,000) | AID 2247, 2010;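 active = B-score over 3 SD under the library average, no early fluorescence shift, positive overall ratio signal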
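Signal: kinetic Fluo4 fluorescence imaging of calcium influx. Material: stable TRPC4beta/mu-opioid receptor HEK293 cells. Probe or stimulus: DAMGO in two steps, submaximal then maximal.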
HEK293 TRPC6 ctr: parental HEK293 membrane potential modulation, confirmation, counter-screen for TRPC6 modulator project, cell-based | shares compounds with TRPC6 inh | membrane potential dye fluorescence | membrane potential signal change, % at 10 µM | actives 51% (n = 2,400) | AID 488924, 2010;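 active = membrane potential signal moves up or down beyond 5 SD from buffer-only wells, on both duplicate plates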
HEK293 MPD ctr 2: second check of TRPC6 modulator effects in parental HEK293 cells. membrane potential dye fluorescence; after compound, maximal acetylcholine stimulation. actives 14% (n = 2,400). shares compounds with TRPC6 inh. AID 488926. inhibition, % at 10 µM;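 active = membrane potential signal drops by more than 5 SD from the mean control signal, in both duplicate plates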;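 note: plate controls were acetylcholine ECmax control wells for no effect and buffer only wells for full effect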
TRPC4 ctr mod: TRPC4 modulation by TRPC6 hit compounds, confirmation, selectivity assay for TRPC6 modulator project, cell-based, HEK293 TRPC4/mu-opioid, membrane potential dye, mouse | shares compounds with TRPC6 inh | membrane potential fluorescence | percent change from control (negative = decrease, positive = increase), % at 10 µM | actives 69% (n = 2,400) | AID 488927, 2010;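 active = membrane potential signal moved up or down beyond 5 SD of buffer control wells, in both duplicate plates, actives on both sides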;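 note: plate controls were assay buffer wells for no effect and DAMGO maximal-effect wells for full effect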
TRPC4/MOR inh 2: second selectivity test of TRPC6 modulators against mouse TRPC4; AID 488928; actives 55% (n = 2,400); shares compounds with TRPC6 inh; HEK293 TRPC4/mu-opioid, membrane potential dye fluorescence; stimulated with maximal-effect DAMGO; inhibition, % at 10 µM;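 active = drop in membrane potential signal beyond 5 SD of the control wells in both duplicate plates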;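 note: TRPC4 counter screen for TRPC6 hits run under conditions tuned for TRPC6 not TRPC4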
TRPC6 inh conf: mouse TRPC6 channel inhibitors, confirmation, HEK293 cells, membrane potential dye, duplicate. actives 43% (n = 3,300). shares compounds with TRPC6 inh. ACh-evoked depolarization. inhibition, % at 10 µM;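 active = fluorescence ratio falls more than 5 SD below the full-stimulation control mean, in both duplicate runs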;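 note: integrated fluorescence ratio of peak minus minimum over baseline after agonist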
TRPC6 act conf: mouse TRPC6 channel activators, confirmation, HEK293 cells, membrane potential dye, duplicate; shares compounds with TRPC6 inh; HEK293-TRPC6 membrane potential dye fluorescence, FDSS; activation, % at 10 µM; actives 11% (n = 2,800);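 active = ratio signal rise beyond 5 SD above unstimulated control wells' mean, seen in both duplicate runs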;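 note: plate controls were buffer EC0 wells for no effect and acetylcholine ECmax response for full effect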
The depositor's hits bear a star; i = inactive; / = no result shown; + = active, no number.

SMILES	TRPC4 potent	TRPC6 inh	TRPC6 activator	TRPC4 act	TRPC4 block	HEK293 TRPC6 ctr	HEK293 MPD ctr 2	TRPC4 ctr mod	TRPC4/MOR inh 2	TRPC6 inh conf	TRPC6 act conf
CCC[N+](CC#Cc1ccccc1)(CCC)CC(=O)c1ccc(Cl)cc1	i	-5.7*	i	i	i	332%*	i	77%*	52%*	68%*	/
CCN(CC)CCNC(=O)c1ccc(NC(=O)c2cc(S(=O)(=O)N3CCCCC3)ccc2C)cc1	i	-5.3*	i	i	i	i	65%*	10%*	i	60%*	i
CC(C)CC(=O)NC(=S)Nc1ccc(N2CCOCC2)c(Cl)c1	i	i	i	i	i	/	/	/	/	/	/
Oc1ccc(N=Nc2ccccc2-c2nn[nH]n2)c(O)c1	i	i	i	i	i	/	/	/	/	/	/
COc1ccc(-c2nc(C(=O)NCCCN3CCOCC3)cc3c2[nH]c2ccccc23)cc1OC	i	-5.6*	i	i	i	i	i	-18%*	67%*	46%*	i
CCc1cc(-c2[nH]ncc2-c2nc3ccccc3n2C)c(O)cc1O	i	i	i	i	i	/	/	/	/	/	/
Cc1ccccc1NC(=O)C1CCN(C(=O)N2CCOc3ccccc32)CC1	i	i	i	i	i	/	/	/	/	/	/
Cc1c(Br)c([N+](=O)[O-])nn1CC(=O)Nc1ccc2nc3n(c(=O)c2c1)CCCC3	i	i	i	i	i	/	/	/	/	/	/
COCCNC(=O)CN1C(=O)NC2(CCCCCC2)C1=O	i	i	i	i	i	/	/	/	/	/	/
CCn1c(-c2ccccc2)c(C(=O)CC#N)c2ccccc21	i	i	i	i	i	/	/	/	/	/	/
CCN(CC)CCCNC(=O)Cn1cnc2ccc(S(=O)(=O)N3CCC(C)CC3)cc2c1=O	12*	i	i	i	i	/	/	/	/	/	/
Cc1ccccc1CC(=O)N1CCCC1	i	i	i	i	i	/	/	/	/	/	/
O=C(O)c1ccccc1N/N=C/c1cc(Br)cc(Br)c1O	i	-6.5*	i	i	-9*	i	i	-11%*	74%*	i	i
CCCCCCCCCCCCN1[C@@H](CC(=O)OC)c2cc(F)ccc2S1(=O)=O	i	i	i	i	i	/	/	/	/	/	/
Cc1ccc(SCCCCN2CCOCC2)cc1	i	i	i	i	i	/	/	/	/	/	/
CC(=O)Nc1ccc(CN2CCc3c([nH]c4ccccc34)C2c2ccccn2)cc1 (stereo not drawn)	i	-7.3*	i	54*	i	i	i	66%*	70%*	i	i
O=C(CNC(=O)c1ccccc1F)N/N=C/c1cn[nH]c1-c1ccccc1	i	-5.8*	i	i	i	i	i	i	i	i	/
O=C(CNC(=O)c1ccco1)OCC(=O)c1ccc(Br)cc1	i	-5.3*	i	i	i	i	i	i	i	i	i
CC(=O)c1c(C)nc2ccccc2c1N	i	-5.2*	i	i	i	-195%*	i	-32%*	i	i	i
COc1ccc(OC)c2c(C)cc(N3CCN(C(=O)c4ccc(F)cc4)CC3)nc12	i	-5.7*	i	i	i	-244%*	i	-44%*	42%*	i	i
O=C(CCNC(=O)c1ccccc1Cl)Nc1cc(C(F)(F)F)ccc1N1CCCC1	i	i	i	i	i	/	/	/	/	/	/
Cc1cc(/C=C2\SC(=S)NC2=O)c(C)[nH]1	i	-6.4*	27*	i	i	782%*	+	107%*	42%*	i	164%*
Cn1c(/C=C/c2cccc([N+](=O)[O-])c2)c([N+](=O)[O-])c(=O)n(C)c1=O	i	i	i	i	i	/	/	/	/	/	/
Cc1cccc(CN2CCC(CNC(=O)Cn3ncc4c([nH]c5ccccc54)c3=O)CC2)c1	i	i	i	i	i	/	/	/	/	/	/
